# Bioassay records as filed in PubChem BioAssay.
# MrgX1 antag = blocks BAM8-22 activation of human MrgX1 receptor. Q96LB2. MRGX1-HEK293 calcium flux, Fluo-4, BAM8-22 antagonism; active compounds read low. B-score at 10 µM. 310,000 tested, 1.3% active. AID 588676;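 active = calcium-response B-score plate-corrected more than 3 library SD below zero, starting fluorescence within 5 deviations, no agonist response on first addition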;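 also: peak minus trough fluorescence over baseline after final BAM8-22 challenge near maximal dose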
# Target sequence (Q96LB2 whole entry, looked up): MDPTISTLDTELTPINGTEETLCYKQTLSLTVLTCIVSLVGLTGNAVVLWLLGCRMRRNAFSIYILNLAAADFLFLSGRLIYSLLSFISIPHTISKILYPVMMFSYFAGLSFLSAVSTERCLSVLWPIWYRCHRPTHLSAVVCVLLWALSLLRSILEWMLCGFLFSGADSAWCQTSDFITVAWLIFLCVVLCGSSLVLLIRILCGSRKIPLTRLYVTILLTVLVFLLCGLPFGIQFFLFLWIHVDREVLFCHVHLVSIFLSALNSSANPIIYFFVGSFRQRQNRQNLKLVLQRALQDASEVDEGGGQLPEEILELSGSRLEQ
# RGS4 pot = RGS4 potentiation or activation | 310,000 tested, 0.92% active | HEK293 M3R/inducible RGS4, carbachol calcium flux Fluo4; active compounds read low | B-score at 10 µM;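 active = B-score of the integrated calcium signal more than 4 SD below the library mean, with starting fluorescence not abnormally high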;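 also: negative B-score means reduced calcium response which marks RGS4 activation or potentiation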
#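 Reagent: ECmax carbachol challenge; Test system: M3R-expressing HEK293 line, RGS4 induced by doxycycline; Schedule: overnight RGS4 induction, 30 min dye load 37 °C, 20 min compound RT; Detection: calcium dye Fluo4 fluorescence; Read-out: Agonist-evoked peak-minus-minimum fluorescence over baseline, integrated ratio, B score.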
# MrgX1 ag = agonists of human MrgX1 receptor. 310,000 tested, 0.44% active. Q96LB2. B-score at 10 µM. AID 588627. MrgX1-HEK293 cells, Fluo-4 calcium fluorescence, agonist mode; active compounds read high;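 active = calcium response B-score plate-corrected fluorescence ratio at least 3 library SD, with starting fluorescence B-score inside 5 SD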
#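 Test system: HEK293 cells stably expressing human MrgX1 receptor; Input: fifteen thousand cells per well; Dosing: compound delivered in addition one of three; Schedule: overnight seeding, then 1 h dark dye loading; Technique: Fluo-4 NW calcium fluorescence; Measure: B-scored fluorescence response ratio; Controls: positive and negative controls per plate.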
# MrgX1 PAM = human MrgX1 positive allosteric modulation, primary screen; Q96LB2; MrgX1-HEK293, Fluo-4 calcium flux, FDSS; active compounds read high; B-score at 10 µM; 310,000 tested, 0.63% active; AID 588675;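 active = plate-corrected calcium response at least 3 library SD above typical, normal starting fluorescence, not activating the receptor alone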;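 also: compound read alongside a low EC10 to EC30 dose of BAM8-22 agonist; peak minus trough fluorescence over baseline measured at the second addition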
# RGS4 block = inhibitors of human RGS4; HEK293 M3R/RGS4 inducible, Fluo-4 calcium flux; active compounds read high; triggered by carbachol at its EC20; B-score at 10 µM; 310,000 tested, 0.45% active; AID 463165; P49798;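 active = B-score, a plate-corrected calcium signal, over three deviations above library mean, with baseline fluorescence within five deviations of library mean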;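 also: RGS4 expression induced by doxycycline in cells with stable M3 receptor; B-score is computed from the integrated fluorescence ratio over baseline after carbachol; higher B-score means a larger calcium signal and so more RGS4 inhibition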
# MrgX1 ag reconf = confirmation of human MrgX1 receptor agonists; shares compounds with MrgX1 ag; MrgX1-HEK293, Fluo-4 calcium fluorescence, FDSS; activation, % at 10 µM; 600 tested, 78% active; AID 602412;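 active = calcium signal rise, corrected for plate position, at least 3 library SD high, with starting brightness within 5 such deviations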
# HEK293 Ca flux = MrgX1 antagonist counter-screen hit in parental HEK293 cells. shares compounds with MrgX1 antag. Fluo-4 calcium fluorescence, FDSS. fluorescence ratio F(max-min)/F0 at 10 µM. 4,000 tested, 2% active;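 active = duplicate-averaged calcium fluorescence ratio at least three times the standard deviation of buffer wells, a nonspecific response in parental cells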
# HEK293 Ca counter = counter-screen for MrgX1 allosteric activators: effect in parental HEK293 cells. shares compounds with MrgX1 antag. parental HEK293 calcium flux, Fluo-4 fluorescence ratio; active compounds read high. fluorescence ratio F(max-min)/F0 at 10 µM. 4,000 tested, 0.4% active;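 active = calcium fluorescence ratio, averaged over duplicates, at least 3 SD of the buffer-well ratio, meaning a nonspecific response in receptor-free cells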;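 also: untransfected parental HEK293 lacking MrgX1 used as counterscreen for MrgX1 allosteric activators; fluorescence change taken during the second addition on a kinetic imager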
# HEK293 Ca cntr2 = activity in parental HEK293 cells lacking MrgX1 receptor; shares compounds with MrgX1 antag; Fluo-4 calcium fluorescence (FDSS); active compounds read high; fluorescence ratio F(max-min)/F0 at 10 µM; 4,000 tested, 8.7% active;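 active = calcium fluorescence ratio at least three times the spread of buffer wells, meaning a non-specific response in parental cells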
# * = called active by the depositor; i = inactive; . = no result shown. Compounds with a hit are over-represented: about 3.5% of the library has one in this group of screens.
SMILES,MrgX1 antag,RGS4 pot,MrgX1 ag,MrgX1 PAM,RGS4 block,MrgX1 ag reconf,HEK293 Ca flux,HEK293 Ca counter,HEK293 Ca cntr2
Nc1c(C(=O)Nc2nc3ccccc3s2)sc2nc(-c3cccs3)ccc12,i,i,28.7*,i,i,157.1%*,i,i,i
Cc1cc(C)cc(N/C(N)=N/c2nc(C)cc(C)n2)c1,i,i,32.8*,i,i,131.8%*,i,i,i
CCCCCN=C(N)N/N=C/c1c[nH]c2ccc(OC)cc12,i,i,74.8*,i,i,487.7%*,i,i,137*
CCc1ccc(C(C)NC(=S)NC2CCCCC2)cc1 (configuration not stated),i,i,i,i,i,.,.,.,.
Cc1ccc(-c2nc3ncccn3c2Nc2ccccc2C)o1,i,i,i,i,i,.,.,.,.
Cc1ccc(C2C(C#N)=C(N)Oc3n[nH]c(-c4cccnc4)c32)o1 (configuration not stated),i,i,35.7*,i,i,167.3%*,i,i,i
c1ccc2c(c1)NC1(CCCC1)n1c-2nc2ccccc21,i,i,29.1*,i,i,144.3%*,i,i,i
CN(CCCNC(=O)c1cc2c(Cl)nc3ccccc3c2s1)Cc1ccccc1,i,i,i,i,i,.,.,.,.
Cc1nnc(N2C(=O)C(O)=C(C(=O)c3ccco3)C2c2ccc(F)cc2)s1 (configuration not stated),i,i,i,i,i,.,.,.,.
COc1cc(C(=O)NNC(=S)NC(=O)c2ccccc2C)cc(OC)c1OC,i,i,120*,i,i,362.5%*,i,i,89.4*
CC1Cc2ccccc2N1C(=O)CN1CCC(C(N)=O)CC1 (configuration not stated),i,i,i,i,i,.,.,.,.
Cc1ccc(S(=O)(=O)C(C#N)c2nc3ccccc3nc2N2CCCC2)cc1 (configuration not stated),i,i,30.1*,i,i,i,i,i,51.6*
CNc1nc(NCc2ccccc2)c2ccccc2n1,i,i,75.7*,i,i,252.9%*,i,i,i
O=S(=O)(CCc1ccncc1)C1Cc2cccc3cccc1c23 (configuration not stated),i,i,i,i,i,.,.,.,.
O=C(O)c1ccc2c(=O)n3c(nc2c1)/C(=C/c1cccc(O)c1)CC3,i,i,i,i,i,.,.,.,.
O=C1Nc2ccccc2C(=O)C1(Cl)Cc1ccccc1 (configuration not stated),i,i,32.4*,i,i,199.1%*,i,i,i
Cc1cc(N2CCOCC2)nc(N)n1,i,i,73.4*,i,i,275.4%*,i,i,78.4*
CN1C(=O)/C(=C/c2ccc(OCc3ccc(F)cc3)cc2)N(C)C1=S,i,i,i,i,i,.,.,.,.
CC(C)(C)C(=O)NC(=S)NNC(=O)c1sc2ccccc2c1Cl,i,i,142*,i,i,917.0%*,i,i,177*
C[N+]1(CC(O)c2ccccc2)CCCCCC1 (configuration not stated),i,i,i,i,i,.,.,.,.
Cc1ccc(-c2csc(N=C(N)N)n2)c(C)c1,i,i,76.2*,i,i,104.5%*,i,i,i
Cc1sc(NC(=O)c2ccc(F)cc2)c(CN2CCCCCC2)c1C,i,i,i,i,i,.,.,.,.
